# TPT1 inh = inhibitors of Candida albicans tRNA 2'-phosphotransferase TPT1; inhibition, % at 5 µM; recombinant caTPT1, FP RNA substrate dephosphorylation; actives 0.81% (n = 300,000);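 active = inhibition above the mean of all tested compounds plus 3 SD, set per screening campaign, cut at about 24% in these data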;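 note: plate controls were DMSO alone for no effect and ferristatin control at 100 nM for full effect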
# IDE cell activ = activators of human insulin-degrading enzyme in cells | actives 0.073% (n = 340,000) | AID 493087 | HEK cells, FAbeta-B cleavage, fluorescence polarization; 0% vehicle, 100% cell-free pure enzyme wells | activation, % at 5.96 µM;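 active = activation above the mean of all tested compounds plus 3 SD, set per screening campaign, cut at about 17% in these data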
# IDE inh = inhibits human insulin-degrading enzyme in HEK cells | inhibition, % at 5.59 µM | actives 0.41% (n = 320,000) | P14735 | FAbetaB cleavage, fluorescence polarization;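 active = percent inhibition above the average of all tested compounds plus 3 SD, set per screening campaign, cut at about 16% in these data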;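 note: IDE supplied by intact live HEK cells; FP after avidin binding of uncleaved biotin substrate so inhibition keeps polarization high; 0% = DMSO wells and 100% = 60 µM reference IDE inhibitor Ii1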
# CSN deneddyl inh = inhibitors of human CSN-mediated cullin deneddylation; Purified CSN, SCF-Nedd8-OG deneddylation, fluorescence polarization; inhibition, % at 12.5 µM; actives 0.38% (n = 360,000);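 active = pattern-corrected inhibition above about 35%, with an unprinted fluorescence ratio check between 0.5 and 1.5, limit read from the data, passing the limit was not always enough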;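 note: 0% = enzyme with substrate and 100% = substrate without enzyme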
# Target sequence (Q92905 whole entry, looked up, one chain of several): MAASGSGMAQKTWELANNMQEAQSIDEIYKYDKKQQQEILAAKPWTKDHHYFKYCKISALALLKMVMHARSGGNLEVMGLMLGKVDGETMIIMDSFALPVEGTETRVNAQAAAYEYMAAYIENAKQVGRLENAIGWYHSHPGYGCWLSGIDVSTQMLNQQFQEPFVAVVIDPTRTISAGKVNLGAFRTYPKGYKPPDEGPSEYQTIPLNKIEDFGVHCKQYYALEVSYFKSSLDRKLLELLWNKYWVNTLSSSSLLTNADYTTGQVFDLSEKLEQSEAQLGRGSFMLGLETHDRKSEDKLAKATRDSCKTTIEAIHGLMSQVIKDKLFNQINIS
#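 Assay system: HEK293T-derived human Csn5 enzyme; quantity: 0.24 nM enzyme; medium: Tris/NaCl/DTT buffer, pH 7.5; also added: substrate SCFSkp2-Nedd8OG, 10 nM; doses: 12.5 µM compound; schedule: 90 min reaction at room temperature; signal: FP; read-out: % inhibition of substrate cleavage by Csn5; benchmarks: substrate-only high control, full reaction low control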
# HNF4A DNA FP = change in binding of human HNF4 alpha to DNA; P41235; HNF4a-FITC DNA binding, fluorescence polarization, 1 h; activity change, % at 10 µM; actives 0.3% (n = 360,000); in the data active = activity change above about 30%, passing the limit was not always enough
# Rpn11 block = Rpn11 (human) deubiquitinase inhibition | human 26S proteasome, Ub4-pepOG fluorescence polarization; 20S core pre-blocked with epoxomicin | actives 0.59% (n = 360,000) | inhibition, % at 20 µM | AID 588493 | O00487;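 active = inhibition at 20 µM, scaled to each plate's controls, above about 33%, limit read from the data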
# Target sequence (O00487 whole entry, looked up): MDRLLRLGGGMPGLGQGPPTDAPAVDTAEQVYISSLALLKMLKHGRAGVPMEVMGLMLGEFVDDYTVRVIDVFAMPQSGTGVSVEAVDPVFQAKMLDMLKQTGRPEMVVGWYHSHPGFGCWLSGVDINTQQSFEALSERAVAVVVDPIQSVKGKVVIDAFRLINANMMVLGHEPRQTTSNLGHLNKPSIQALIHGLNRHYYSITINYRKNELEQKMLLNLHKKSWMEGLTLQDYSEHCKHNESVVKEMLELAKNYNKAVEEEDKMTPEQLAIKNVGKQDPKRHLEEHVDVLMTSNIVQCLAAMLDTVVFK
# IDE cell inh cf = cellular human IDE inhibition, confirmation | actives 51% (n = 1,200) | shares compounds with IDE inh | inhibition, % at 5.59 µM | HEK cells, FAbetaB cleavage, fluorescence polarization;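 active = mean inhibition across triplicate wells above the cutoff set by the earlier primary insulin-degrading enzyme screen, cut at about 16% in these data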;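 note: 0% = DMSO wells and 100% = 60 µM reference IDE inhibitor Ii1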
# HEK cytotox = counter-screen for IDE inhibitors: cytotoxicity in HEK cells. shares compounds with IDE inh. HEK293 cytotoxicity, ATP luminescence. inhibition, % at 5.59 µM. actives 28% (n = 1,200); in the data active = inhibition above about 22%;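 note: 0% = vehicle wells and 100% = reference cytotoxic drug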
# IDE FP artifact = fluorescence interference counter-screen for IDE inhibitors; shares compounds with IDE inh; FP counterscreen for fluorescent artifacts, IDE probe project; IC50, µM; 30 tested, under 10 active
# Rpn11 inh conf = Rpn11 inhibition confirmation, single concentration; actives 29% (n = 1,900); purified human 26S proteasome, Ub4-pepOG fluorescence polarization; proteasome pretreated with epoxomicin; inhibition, % at 20 µM; shares compounds with Rpn11 block; in the data active = inhibition above about 40%
# MMP-2 counter-1 = MMP-2 (human) inhibition counter-screen | inhibition, % at 20 µM | actives 4% (n = 1,900) | AID 602330 | recombinant MMP-2, FRET peptide cleavage fluorescence | shares compounds with Rpn11 block; in the data active = inhibition above about 40%;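 note: human MMP-2 activated beforehand with APMA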
# Thrombin FP = blocks bovine thrombin, flagging nonselective RPN11 hits. shares compounds with Rpn11 block. bovine thrombin cleavage of Ub4-pepOG, fluorescence polarization. inhibition, % at 20 µM. actives 13% (n = 1,900). AID 602333;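 active = mean inhibition at least 40% at 20 µM, or signal 3 deviations below plate average, so some actives read negative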;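 note: plate controls were thrombin with DMSO for no effect and buffer wells lacking thrombin for full effect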
# CSN deneddyl val = Csn5 (human) deneddylation inhibition, single-concentration validation. shares compounds with CSN deneddyl inh. Csn5 deneddylation of SCF-Nedd8OG, fluorescence polarization, 90 min. AID 720654. inhibition, % at 16.6 µM. actives 62% (n = 540); in the data active = inhibition above about 50%;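 note: 0% = DMSO with enzyme and 100% = no enzyme wells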
# MMP-2 counter-2 = MMP-2 (human) inhibition, counter-screen for CSN hits | inhibition, % at 16.6 µM | shares compounds with CSN deneddyl inh | recombinant MMP-2, FRET substrate fluorescence, 60 min | actives 33% (n = 540) | AID 720655;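 active = corrected plate-normalized z-score of 5 or more, or -5 or less, or inhibition of 15% or more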;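 note: plate controls were DMSO wells with enzyme for no effect and buffer wells lacking MMP-2 for full effect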
# Thrombin cntr = thrombin (bovine) inhibition, counter-screen for CSN hits. shares compounds with CSN deneddyl inh. bovine thrombin cleavage of Ub4-pepOG, fluorescence polarization. inhibition, % at 16.6 µM. actives 49% (n = 540). AID 720656;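 active = inhibition at or above a set limit, with a fluorescence interference ratio between 0.5 and a set maximum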
# HNF4a DNA conf = change in binding of human HNF4 alpha to DNA, retest; shares compounds with HNF4A DNA FP; HNF4A-FITC DNA binding, fluorescence polarization, 1 h; actives 99% (n = 210); AID 1224897; activity change, % at 12.5 µM
# * marks the source's active call; other numbers are inactive results; x = no result given; + = active, no number. A selection: hits, their analogues and other compounds. The true share with any hit is near 1.7%. Unless noted, the rule behind the calls is not given here.
SMILES,TPT1 inh,IDE cell activ,IDE inh,CSN deneddyl inh,HNF4A DNA FP,Rpn11 block,IDE cell inh cf,HEK cytotox,Rpn11 inh conf,MMP-2 counter-1,Thrombin FP,CSN deneddyl val,MMP-2 counter-2,Thrombin cntr,others
N#C/C(=C/c1ccc(O)c(O)c1)c1nc2ccccc2[nH]1,21.4,-48.6,47.2*,123.6*,9.7,x,93.0*,9.0,x,x,x,+,-0.8,55.1*,
CCCCCCCCN1C(=O)[C@H](CC(=O)NCC23CC4CC(CC(C4)C2)C3)C[C@@]2(C(=O)OCC)CCC=C12,x,x,x,-3.7,-0.4,x,x,x,x,x,x,x,x,x,
CC(C)OC(=O)c1cc(C(=O)c2cc(F)ccc2O)coc1=N,0.5,0.1,-5.5,3.5,5.0,-1.6,x,x,x,x,x,x,x,x,
N=C1/C(=C\c2ccc(SCc3ccco3)o2)C(=O)N=C2SC=NN12,9.9,-31.4,25.3*,105.1*,16.7,12.5,12.8,8.3,x,x,x,59.7*,3.2,25.6*,
Cc1nn(-c2ccc(N3CCCCC3)nn2)c(C)c1CCC(=O)Nc1ccc(F)c(F)c1,1.5,-1.3,5.8,1.5,-1.0,-7.6,x,x,x,x,x,x,x,x,
Cc1nnsc1C(=O)N/N=C/c1ccc2ccccc2c1O,110.0*,-73.5,90.1*,68.0*,67.2*,x,113.5*,112.6*,x,x,x,36.3,-33.9*,77.0*,
CCN(CC)C(=O)CSc1nnc(-c2ccco2)o1,0.2,4.7,1.8,5.0,1.5,-10.1,x,x,x,x,x,x,x,x,
CCOc1cccc(CN2CCN(CCCc3ccccc3)C(CCO)C2)c1O (stereo not given),2.9,2.7,-1.9,2.1,0.5,3.1,x,x,x,x,x,x,x,x,
O=[N+]([O-])c1ccc(N=Cc2sc3ccccc3c2O)cc1,51.1*,1.3,16.9*,33.1,5.0,61.5*,13.9,10.9,-5.0,-62.9,-8.6,x,x,x,
CC(C)N1CCC(C)(C(=O)Nc2cccc(Oc3ccccc3)c2)C1 (stereo not given),x,x,x,-1.0,2.6,-5.5,x,x,x,x,x,x,x,x,
Cc1ccc(S(=O)(=O)/N=C2/NC(=O)/C(=C/c3cc([N+](=O)[O-])ccc3O)S2)cc1,64.4*,-44.6,57.7*,54.9*,24.6,x,80.0*,5.0,x,x,x,53.5*,-43.9*,30.8*,
COc1ccc(NC(=O)c2cc(Br)ccc2Cl)c([N+](=O)[O-])c1,1.3,3.9,4.0,-8.2,-2.8,4.0,x,x,x,x,x,x,x,x,
CCc1cc(C(=O)NNC(=S)NC(C)c2ccccc2)cs1 (stereo not given),-0.8,-5.2,18.7*,-0.9,-2.1,-5.2,6.9,15.1,x,x,x,x,x,x,
CCOC(=O)C1CCCN(C2=NC(=O)/C(=C/c3ccc(O)c(OCC)c3)S2)C1 (stereo not given),10.3,-25.3,23.4*,27.3,8.4,77.0*,71.5*,10.6,36.9,-55.9,30.1,x,x,x,
NNC(=O)c1ccc(CSc2cccc3cccnc23)cc1,-0.1,1.8,3.3,-3.2,0.3,3.1,x,x,x,x,x,x,x,x,
CCOC(=O)C1CCCN(C2=NC(=O)/C(=C/c3ccc(OC)cc3OC)S2)C1 (stereo not given),x,0.5,x,4.7,4.6,1.7,x,x,x,x,x,x,x,x,
COc1cc(/C=C2\SC(=S)N(Nc3ccccc3)C2=O)ccc1O,23.6,-114.0,128.5*,45.6*,36.6*,111.9*,142.4*,9.1,72.1*,5.9,101.2*,85.3*,-1.1,56.1*,
CCOc1ccc([C@@H]2CC=C(C(=O)O)CN2S(=O)(=O)c2ccc(C)cc2)cc1,-0.7,-6.5,-2.4,-3.7,4.1,-1.2,x,x,x,x,x,x,x,x,
CCC/C(C#Cc1ccc(N(C)C)cc1)=C1/c2ccccc2C(=O)N1c1ccccc1,x,-8.2,21.8*,53.5*,94.8,x,15.5,25.6*,x,x,x,+,-59.2*,-74.4,
CN(C)c1ccc(/C=C(\C#N)C(=O)OCC(=O)N(C)C2CCS(=O)(=O)C2)cc1 (stereo not given),x,-7.7,16.5*,22.0,41.7*,78.2*,13.1,4.1,61.0*,-4.8,56.4*,x,x,x,HNF4a DNA conf=75.2*
Cc1ccc2nc(-c3ccc(NC(=O)c4ccco4)cc3)[nH]c2c1,-0.9,-24.2,16.8*,43.5*,2.4,67.1*,14.3,10.1,8.5,-95.9,-8.4,x,x,x,
CCOC1=C/C(=C/c2c(N)n3nc(CC(=O)N4CCCCC4)sc3nc2=O)C=CC1=O,10.3,-127.1,20.6*,23.8,10.9,78.9*,25.9*,6.5,43.9*,2.6,38.0,x,x,x,
CC(=O)NC(NC(=S)Nc1cccc(Br)c1)C(Cl)(Cl)Cl (stereo not given),-4.5,0.4,-3.8,-0.3,-1.8,-5.6,x,x,x,x,x,x,x,x,
O=C(NCCS(=O)(=O)N1CCN(c2ccccc2)CC1)c1cccs1,-2.1,4.2,5.5,-2.3,5.0,0.6,x,x,x,x,x,x,x,x,
O=C(O)CN1C(=O)/C(=C\c2ccc(OC(=O)c3ccco3)cc2)SC1=S,21.1,-52.6,35.3*,53.5*,72.9*,121.7*,159.9*,6.5,96.0*,-0.2,68.1*,82.0*,11.2,67.8*,
Cc1cc(=O)oc(C)c1C(=O)NC12CC3CC(CC(C3)C1)C2,-2.9,5.1,3.3,-4.0,-0.2,-2.5,x,x,x,x,x,x,x,x,
CCn1cc(C(=O)O)c(=O)c2cc(F)c(N3CCN(S(=O)(=O)c4ccc(Br)cc4)CC3)cc21,1.1,x,-2.4,x,x,x,x,x,x,x,x,x,x,x,

# Screening data as filed in PubChem BioAssay.
